Calls of active or inactive are those of the source. The rule behind the calls is not given here.
Assays:
[1] = target: Metabotropic glutamate receptor 5 (Rattus norvegicus) (UniProt P31424); assay: Inhibition of [3H]MPEP binding to mGluR5 in rat brain membrane at 100 uM; format: cell membranes
[2] = target: Metabotropic glutamate receptor 5 (Homo sapiens, UniProt P41594); assay: Antagonist activity against mGluR5 expressed in CHO cells assessed as inhibition of agonist-induced phosphoinositide hydrolysis; format: functional, cell-based
[3] = target: Metabotropic glutamate receptor 5 (Rattus norvegicus, UniProt P31424); assay: Inhibition of [3H]MPEP binding to mGluR5 in rat brain membrane; format: cell membranes
Method in brief: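 Rat brain membranes spun twice at 30,000g for 10 min, resuspended in ice-cold 50 mM Tris–HCl pH 7.0 with 1% BSA. Displacement by 10 drug concentrations run three times. Incubated 2.5 h at 4 °C to steady state, then filtered over PEI-presoaked glass-fibre filters.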

[4] = target: Metabotropic glutamate receptor 5 (Rattus norvegicus) (UniProt P31424); details: Brain, Membrane, 10 uM

Sequence of Metabotropic glutamate receptor 5 (Rattus norvegicus, UniProt P31424) (P31424 whole entry): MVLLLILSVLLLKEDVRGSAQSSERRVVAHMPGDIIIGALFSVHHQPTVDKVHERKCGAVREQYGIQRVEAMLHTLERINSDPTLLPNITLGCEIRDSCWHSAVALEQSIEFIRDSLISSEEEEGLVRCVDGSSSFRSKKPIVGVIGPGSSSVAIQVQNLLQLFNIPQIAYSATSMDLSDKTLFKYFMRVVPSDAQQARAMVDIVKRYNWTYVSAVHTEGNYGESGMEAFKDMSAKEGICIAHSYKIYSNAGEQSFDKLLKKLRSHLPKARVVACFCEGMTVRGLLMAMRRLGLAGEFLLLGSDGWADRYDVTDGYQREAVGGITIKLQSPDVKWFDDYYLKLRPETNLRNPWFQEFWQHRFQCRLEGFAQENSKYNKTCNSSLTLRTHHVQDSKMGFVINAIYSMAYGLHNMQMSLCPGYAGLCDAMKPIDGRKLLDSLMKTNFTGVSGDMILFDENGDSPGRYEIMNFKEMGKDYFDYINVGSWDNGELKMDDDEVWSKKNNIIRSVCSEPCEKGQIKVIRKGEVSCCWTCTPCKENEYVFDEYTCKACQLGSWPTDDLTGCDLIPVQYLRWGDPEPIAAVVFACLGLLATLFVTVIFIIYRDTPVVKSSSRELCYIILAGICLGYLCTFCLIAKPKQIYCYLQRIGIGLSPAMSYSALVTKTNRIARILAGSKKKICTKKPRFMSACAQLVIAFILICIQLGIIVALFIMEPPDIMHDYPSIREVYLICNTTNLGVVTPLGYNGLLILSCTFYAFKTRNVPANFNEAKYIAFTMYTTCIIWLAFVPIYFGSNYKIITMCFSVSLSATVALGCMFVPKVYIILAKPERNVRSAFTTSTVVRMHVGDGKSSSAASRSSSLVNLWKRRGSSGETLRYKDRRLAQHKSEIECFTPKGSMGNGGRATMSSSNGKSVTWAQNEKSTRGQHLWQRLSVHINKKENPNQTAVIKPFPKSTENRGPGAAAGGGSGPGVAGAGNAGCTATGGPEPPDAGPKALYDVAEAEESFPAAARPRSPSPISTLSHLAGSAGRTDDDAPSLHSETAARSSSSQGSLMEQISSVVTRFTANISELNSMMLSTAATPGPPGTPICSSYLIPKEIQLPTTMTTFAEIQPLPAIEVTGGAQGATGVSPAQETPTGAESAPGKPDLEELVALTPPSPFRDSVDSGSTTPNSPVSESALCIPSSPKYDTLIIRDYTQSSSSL
Sequence of Metabotropic glutamate receptor 5 (Homo sapiens, UniProt P41594) (P41594 whole entry): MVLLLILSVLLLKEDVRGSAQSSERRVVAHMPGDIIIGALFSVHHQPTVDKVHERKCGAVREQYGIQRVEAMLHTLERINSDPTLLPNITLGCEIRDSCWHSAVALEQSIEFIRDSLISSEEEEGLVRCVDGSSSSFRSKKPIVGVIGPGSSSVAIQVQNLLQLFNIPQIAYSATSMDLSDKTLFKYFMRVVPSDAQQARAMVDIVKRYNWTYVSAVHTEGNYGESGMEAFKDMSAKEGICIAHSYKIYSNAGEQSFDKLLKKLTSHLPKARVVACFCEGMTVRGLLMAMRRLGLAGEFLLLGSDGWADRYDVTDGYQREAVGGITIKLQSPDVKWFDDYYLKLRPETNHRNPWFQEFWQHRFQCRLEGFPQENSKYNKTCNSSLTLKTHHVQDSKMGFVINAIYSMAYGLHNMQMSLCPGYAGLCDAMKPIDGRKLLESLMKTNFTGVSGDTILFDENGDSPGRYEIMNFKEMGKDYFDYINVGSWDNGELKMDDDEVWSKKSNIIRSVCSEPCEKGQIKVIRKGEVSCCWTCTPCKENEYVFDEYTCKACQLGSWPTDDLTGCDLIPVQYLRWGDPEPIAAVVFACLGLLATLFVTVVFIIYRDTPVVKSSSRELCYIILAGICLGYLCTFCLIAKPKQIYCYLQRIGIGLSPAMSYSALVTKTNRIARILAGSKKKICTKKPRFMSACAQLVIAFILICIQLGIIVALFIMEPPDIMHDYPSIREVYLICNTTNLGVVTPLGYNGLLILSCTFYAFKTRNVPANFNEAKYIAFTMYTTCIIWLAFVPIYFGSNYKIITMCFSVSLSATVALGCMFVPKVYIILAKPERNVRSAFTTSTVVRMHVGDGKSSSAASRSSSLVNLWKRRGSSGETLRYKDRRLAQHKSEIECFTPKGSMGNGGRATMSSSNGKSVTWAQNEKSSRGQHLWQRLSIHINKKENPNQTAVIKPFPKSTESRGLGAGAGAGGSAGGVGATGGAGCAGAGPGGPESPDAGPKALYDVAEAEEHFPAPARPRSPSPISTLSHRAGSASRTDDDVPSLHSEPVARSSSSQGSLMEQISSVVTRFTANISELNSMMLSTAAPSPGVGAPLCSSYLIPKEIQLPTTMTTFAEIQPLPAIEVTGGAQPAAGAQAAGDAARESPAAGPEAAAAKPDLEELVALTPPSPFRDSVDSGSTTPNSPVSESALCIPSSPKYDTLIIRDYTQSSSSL
Sequence of Metabotropic glutamate receptor 5 (Rattus norvegicus) (P31424 21-1203 limits assumed): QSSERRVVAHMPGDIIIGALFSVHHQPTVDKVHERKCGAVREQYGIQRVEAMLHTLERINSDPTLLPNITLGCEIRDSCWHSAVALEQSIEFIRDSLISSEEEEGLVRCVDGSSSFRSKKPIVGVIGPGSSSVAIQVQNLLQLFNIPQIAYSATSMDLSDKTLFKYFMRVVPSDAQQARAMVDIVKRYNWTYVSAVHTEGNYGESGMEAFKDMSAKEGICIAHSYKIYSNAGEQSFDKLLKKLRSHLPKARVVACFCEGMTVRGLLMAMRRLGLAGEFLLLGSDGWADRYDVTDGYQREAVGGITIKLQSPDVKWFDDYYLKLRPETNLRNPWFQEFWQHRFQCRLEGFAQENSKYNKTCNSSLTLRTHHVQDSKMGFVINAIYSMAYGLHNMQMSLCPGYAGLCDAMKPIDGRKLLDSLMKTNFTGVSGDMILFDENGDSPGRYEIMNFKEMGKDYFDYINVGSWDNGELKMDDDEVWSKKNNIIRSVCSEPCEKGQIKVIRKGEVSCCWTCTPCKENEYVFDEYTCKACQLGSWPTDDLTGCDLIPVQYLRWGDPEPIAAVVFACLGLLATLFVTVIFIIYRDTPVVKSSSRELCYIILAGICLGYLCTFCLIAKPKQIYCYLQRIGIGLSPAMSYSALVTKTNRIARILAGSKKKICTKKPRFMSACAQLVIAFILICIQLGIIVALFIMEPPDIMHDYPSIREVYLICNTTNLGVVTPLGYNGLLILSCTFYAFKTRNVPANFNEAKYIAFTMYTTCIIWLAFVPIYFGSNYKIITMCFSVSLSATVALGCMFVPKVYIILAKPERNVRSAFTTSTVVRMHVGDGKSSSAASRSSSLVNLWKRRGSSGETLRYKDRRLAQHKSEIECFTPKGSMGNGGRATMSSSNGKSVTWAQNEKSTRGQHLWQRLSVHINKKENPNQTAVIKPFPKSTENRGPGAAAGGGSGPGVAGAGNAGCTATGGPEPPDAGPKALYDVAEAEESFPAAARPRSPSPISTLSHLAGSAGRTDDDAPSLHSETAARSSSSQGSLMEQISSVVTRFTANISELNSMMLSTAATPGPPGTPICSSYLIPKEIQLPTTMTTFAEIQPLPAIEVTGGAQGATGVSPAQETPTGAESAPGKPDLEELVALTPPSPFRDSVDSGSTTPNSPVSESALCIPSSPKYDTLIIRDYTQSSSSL

Cc1cccc(CNc2ccccc2)n1
Activity [1]: inactive

COc1cccc(C(=O)Nc2cccc(C)n2)c1
IC50 [2]: 46 µM
IC50 [3]: 9.76 µM

Cc1cccc(NC(=O)c2cccc(/C=C/c3ccccc3)c2)n1
Activity [1]: inactive

Cc1cccc(NC(=O)c2cccc3ccccc23)n1
IC50 [3]: 62.8 µM

Cc1ccc(O)c(/N=N/c2ccccc2)n1
IC50 [3]: 1.17 µM

Cc1cccc(NC(=O)C2CCCN(Cc3ccccc3)C2)n1 (centres undefined)
inhibition [1]: 14%

Cc1cccc(NC(=O)c2cccc(Cl)c2)n1
IC50 [3]: 1.73 µM
inhibition [4]: 66%

Cc1cccc(NC(=O)c2cccc(OS(C)(=O)=O)c2)n1
IC50 [3]: 83.6 µM

Cc1cccc(NC(=O)c2cccc(Br)c2)n1
IC50 [2]: 5.48 µM
IC50 [3]: 0.65 µM

Cc1cccc(NC(=O)C2CCCN(Cc3cccc(Cl)c3)C2)n1 (centres undefined)
inhibition [1]: 31%

Cc1cccc(NC(=O)c2cccc(C#N)c2)n1
IC50 [2]: 5.33 µM
IC50 [3]: 0.33 µM

Cc1cccc(NC(=O)c2cccc(Oc3ccccc3)c2)n1
IC50 [3]: 57 µM

Cc1csc(NC(=O)c2cccc(Cl)c2)n1
IC50 [2]: 15 µM
IC50 [3]: 5.49 µM

Cc1csc(NC(=O)c2cccnc2)n1
Activity [1]: inactive

COc1cccc(C(=O)Nc2nc(C)cs2)c1
IC50 [3]: 9.1 µM

Cc1cccc(NC(=O)c2ccccc2)n1
IC50 [3]: 35 µM

Cc1ccc(S(=O)(=O)N2CCCC(C(=O)Nc3cccc(C)n3)C2)cc1 (centres undefined)
inhibition [1]: 31%

Cc1cccc(NC(=O)c2cccnc2)n1
Activity [1]: inactive

Cc1cccc(NC(=O)c2ccccc2Cl)n1
Activity [1]: inactive

Cc1cccc(NC(=O)c2cccc(I)c2)n1
IC50 [2]: 10.8 µM
IC50 [3]: 1.08 µM

Cc1csc(NC(=O)c2ccccc2)n1
IC50 [3]: 65 µM

Cc1cccc(C(=O)Nc2cccc(C)n2)c1
IC50 [2]: 5.9 µM
IC50 [3]: 1.84 µM

Cc1cccc(/C=C/c2ccccc2)n1
IC50 [3]: 1.08 µM

Cc1cccc(NC(=O)c2ccc(Cl)cc2)n1
Activity [1]: inactive

Cc1cccc(NCc2ccccc2)n1
Activity [1]: inactive

Cc1cccc(NC(=O)c2cccc(-c3ccccc3)c2)n1
IC50 [2]: 18.3 µM
IC50 [3]: 7.3 µM

O=C(Nc1cccc(Cl)n1)c1cccc(Cl)c1
IC50 [2]: 12.7 µM
IC50 [3]: 1.53 µM

Cc1cccc(NC(=O)C2CCCN(C)C2)n1 (centres undefined)
Activity [1]: inactive

Cc1cccc(NC(=O)c2ccc3ccccc3c2)n1
Activity [1]: inactive

Cc1cccc(NC(=O)c2cccc(S(C)(=O)=O)c2)n1
Activity [1]: inactive

Cc1ccc(S(=O)(=O)Nc2cccc(C)n2)cc1
Activity [1]: inactive

O=C(Nc1ccccn1)c1ccccc1
IC50 [3]: 95.4 µM

Cc1cccc(NC(=O)c2cccc(OCCc3ccccc3)c2)n1
IC50 [3]: 23.6 µM

Cc1cccc(NC(=O)c2cccc(OCc3ccccc3)c2)n1
IC50 [3]: 33 µM

Cc1cccc(NC(=O)c2cccc(C(F)(F)F)c2)n1
IC50 [3]: 18.7 µM
